ChEMBL document CHEMBL5724801, “EUbOPEN Chemogenomics Library - Multiplex” (2024)
Where “and” joins values, the source holds several entries; their conditions need not be identical. Equal entries are not always repeated.

System: Fibroblast
Assay: Multiplex assay against human fibroblast
Type: toxicity, cell-based
In short: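 Values for tubulin, mitochondrial-mass and membrane-permeability phenotypes are per cents of cells with healthy nuclei. These cells were identified by CellPathfinder machine-learning gating of live cells that had been stained at seeding with Hoechst33342, BioTracker Green Microtubule Cytoskeleton Dye, MitoTracker Red and Annexin V Alexa Fluor 680 and imaged on a CQ1 microscope at 37°C and 5% CO2 after compound addition. The gating first set Hoechst high-intensity objects apart from normal cells, then split normal cells into healthy, pyknosed or fragmented nuclei, and pyknosed cells into mitotic or apoptotic.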

[1] = 12 h, 1 µM, compound concentration 1 uM
[2] = 12 h, 10 µM, compound concentration 10 uM
[3] = 24 h, 1 µM, compound concentration 1 uM
[4] = 24 h, 10 µM, compound concentration 10 uM
[5] = 48 h, 1 µM, compound concentration 1 uM
[6] = 48 h, 10 µM, compound concentration 10 uM

In the case of COCCNc1cc(NC(=O)N2CCCc3cc(CN4CCN(C)CC4=O)c(C=O)nc32)ncc1C#N [FGF401], the “Population Apoptotic (%)” value [1] is reported as 10.64% and 13.95%, the “Population Fragmented Nuclei (%)” value [1] is reported as 11.5% and 4.82% and the “Population Healthy Nuclei (%)” value [1] is reported as 65% and 77.91%. The “Population Hoechst High Intensity Objects (%)” value [1] was 0%, the “Population Membrane Permeable-Phenotype (%)” value [1] was 3.85% and 1.03% and the “Population Mitochondria Different-Phenotype (%)” value [1] was 6.15% and 8.25%. The “Population Mitotic Cells (%)” value [1] was 89.36% and 86.05%, the “Population Normal (%)” value [1] was 100% and the “Population Pyknosed Nuclei (%)” value [1] was 23.5% and 17.27%. The “Population Tubulin-Different-Phenotype (%)” value [1] was 13.08% and 10.31%, the “Total Cell Count” value [1] was 200 and 249 and the “Population Apoptotic (%)” value [2] was 14.63% and 19.35%. For the same molecule, the “Population Fragmented Nuclei (%)” value [2] was 15.03% and 6.59%, the “Population Healthy Nuclei (%)” value [2] was 58.17% and 76.37% and the “Population Hoechst High Intensity Objects (%)” value [2] was 0%. For the same molecule, the “Population Membrane Permeable-Phenotype (%)” value [2] was 3.37% and 5.76%, the “Population Mitochondria Different-Phenotype (%)” value [2] was 11.24% and 10.07% and the “Population Mitotic Cells (%)” value [2] was 85.37% and 80.65%. The “Population Normal (%)” value [2] was 100%, the “Population Pyknosed Nuclei (%)” value [2] was 26.8% and 17.03% and the “Population Tubulin-Different-Phenotype (%)” value [2] was 22.47% and 25.9%. For the same molecule, the “Total Cell Count” value [2] was 153 and 182, the “Population Apoptotic (%)” value [3] was 11.11% and 15.38% and the “Population Fragmented Nuclei (%)” value [3] was 11.01% and 5.33%. The “Population Healthy Nuclei (%)” value [3] was 68.35% and 89.34%, the “Population Hoechst High Intensity Objects (%)” value [3] was 0% and the “Population Membrane Permeable-Phenotype (%)” value [3] was 7.38% and 0.46%. The “Population Mitochondria Different-Phenotype (%)” value [3] was 4.7% and 6.42%, the “Population Mitotic Cells (%)” value [3] was 88.89% and 84.62% and the “Population Normal (%)” value [3] was 100%. The “Population Tubulin-Different-Phenotype (%)” value [3] was 9.4% and 12.84%, the “Total Cell Count” value [3] was 218 and 244 and the “Population Apoptotic (%)” value [4] was 8.57% and 3.23%. For the same molecule, the “Population Fragmented Nuclei (%)” value [4] was 12.26% and 4.02%, the “Population Healthy Nuclei (%)” value [4] was 65.16% and 80.4% and the “Population Hoechst High Intensity Objects (%)” value [4] was 0%. The “Population Membrane Permeable-Phenotype (%)” value [4] was 8.91% and 3.75%, the “Population Mitochondria Different-Phenotype (%)” value [4] was 6.93% and 8.75% and the “Population Mitotic Cells (%)” value [4] was 91.43% and 96.77%. For the same molecule, the “Population Normal (%)” value [4] was 100%, the “Population Pyknosed Nuclei (%)” value [4] was 22.58% and 15.58% and the “Population Tubulin-Different-Phenotype (%)” value [4] was 17.82% and 16.88%. For the same molecule, the “Total Cell Count” value [4] was 155 and 199, the “Population Fragmented Nuclei (%)” value [5] was 9.45% and 6.06% and the “Population Healthy Nuclei (%)” value [5] was 81.89% and 88.26%. The “Population Hoechst High Intensity Objects (%)” value [5] was 0%, the “Population Membrane Permeable-Phenotype (%)” value [5] was 0.48% and 1.29% and the “Population Mitochondria Different-Phenotype (%)” value [5] was 12.02% and 2.58%. For the same molecule, the “Population Mitotic Cells (%)” value [5] was 63.64% and 93.33%, the “Population Normal (%)” value [5] was 100% and the “Population Pyknosed Nuclei (%)” value [5] was 8.66% and 5.68%. The “Population Tubulin-Different-Phenotype (%)” value [5] was 2.88% and 11.59%, the “Total Cell Count” value [5] was 254 and 264 and the “Population Apoptotic (%)” value [6] was 27.27% and 18.18%. The “Population Fragmented Nuclei (%)” value [6] was 9.49% and 6.84%, the “Population Healthy Nuclei (%)” value [6] was 83.54% and 87.37% and the “Population Hoechst High Intensity Objects (%)” value [6] was 0%. For the same molecule, the “Population Membrane Permeable-Phenotype (%)” value [6] was 1.52% and 1.81%, the “Population Mitotic Cells (%)” value [6] was 72.73% and 81.82% and the “Population Normal (%)” value [6] was 100%. For the same molecule, the “Population Pyknosed Nuclei (%)” value [6] was 6.96% and 5.79%, the “Population Tubulin-Different-Phenotype (%)” value [6] was 9.85% and 22.29% and the “Total Cell Count” value [6] was 158 and 190.

With CC(C)(O)c1cnc(N2C[C@@]3(CCC[C@](C)(Cn4cnc5ccc(C#N)cc54)C3)OC2=O)cn1 [GSK2798745] the “Population Apoptotic (%)” value [1] was 7.14% and 16.22%, the “Population Fragmented Nuclei (%)” value [1] was 12.71% and 8% and the “Population Healthy Nuclei (%)” value [1] was 63.56% and 75.56%. The “Population Hoechst High Intensity Objects (%)” value [1] was 0%, the “Population Membrane Permeable-Phenotype (%)” value [1] was 4% and 4.12% and the “Population Mitochondria Different-Phenotype (%)” value [1] was 13.33% and 10.59%. For the same molecule, the “Population Mitotic Cells (%)” value [1] was 92.86% and 83.78%, the “Population Normal (%)” value [1] was 100% and the “Population Pyknosed Nuclei (%)” value [1] was 23.73% and 16.44%. The “Population Tubulin-Different-Phenotype (%)” value [1] was 16% and 20%, the “Total Cell Count” value [1] was 118 and 225 and the “Population Apoptotic (%)” value [2] was 11.76% and 21.62%. The “Population Fragmented Nuclei (%)” value [2] was 16.26% and 5.53%, the “Population Healthy Nuclei (%)” value [2] was 50.25% and 77.42% and the “Population Hoechst High Intensity Objects (%)” value [2] was 0%. The “Population Membrane Permeable-Phenotype (%)” value [2] was 14.71% and 12.5%, the “Population Mitochondria Different-Phenotype (%)” value [2] was 18.63% and 22.62% and the “Population Mitotic Cells (%)” value [2] was 88.24% and 78.38%. For the same molecule, the “Population Normal (%)” value [2] was 100%, the “Population Pyknosed Nuclei (%)” value [2] was 33.5% and 17.05% and the “Population Tubulin-Different-Phenotype (%)” value [2] was 52.94% and 55.95%. For the same molecule, the “Total Cell Count” value [2] was 203 and 217, the “Population Apoptotic (%)” value [3] was 9.09% and 21.05% and the “Population Fragmented Nuclei (%)” value [3] was 14.29% and 4.76%. For the same molecule, the “Population Healthy Nuclei (%)” value [3] was 65.22% and 87.01%, the “Population Hoechst High Intensity Objects (%)” value [3] was 0% and the “Population Membrane Permeable-Phenotype (%)” value [3] was 1.9% and 5.97%. The “Population Mitochondria Different-Phenotype (%)” value [3] was 4.76% and 5.97%, the “Population Mitotic Cells (%)” value [3] was 90.91% and 78.95% and the “Population Normal (%)” value [3] was 100%. The “Population Pyknosed Nuclei (%)” value [3] was 20.5% and 8.23%, the “Population Tubulin-Different-Phenotype (%)” value [3] was 16.19% and 21.89% and the “Total Cell Count” value [3] was 161 and 231. The “Population Apoptotic (%)” value [4] was 11.11% and 25.81%, the “Population Fragmented Nuclei (%)” value [4] was 15.38% and 6.88% and the “Population Healthy Nuclei (%)” value [4] was 68.33% and 78.9%. The “Population Hoechst High Intensity Objects (%)” value [4] was 0%, the “Population Membrane Permeable-Phenotype (%)” value [4] was 9.93% and 5.81% and the “Population Mitochondria Different-Phenotype (%)” value [4] was 12.58% and 22.09%. The “Population Mitotic Cells (%)” value [4] was 88.89% and 74.19%, the “Population Normal (%)” value [4] was 100% and the “Population Pyknosed Nuclei (%)” value [4] was 16.29% and 14.22%. For the same molecule, the “Population Tubulin-Different-Phenotype (%)” value [4] was 52.32% and 62.21%, the “Total Cell Count” value [4] was 221 and 218 and the “Population Fragmented Nuclei (%)” value [5] was 10.86% and 4.58%. For the same molecule, the “Population Healthy Nuclei (%)” value [5] was 82.29% and 90.83%, the “Population Hoechst High Intensity Objects (%)” value [5] was 0% and the “Population Membrane Permeable-Phenotype (%)” value [5] was 0% and 4.13%. The “Population Mitotic Cells (%)” value [5] was 91.67% and 63.64%, the “Population Normal (%)” value [5] was 100% and the “Population Pyknosed Nuclei (%)” value [5] was 6.86% and 4.58%. The “Population Tubulin-Different-Phenotype (%)” value [5] was 12.5% and 17.89%, the “Total Cell Count” value [5] was 175 and 240 and the “Population Apoptotic (%)” value [6] was 14.29% and 42.11%. For the same molecule, the “Population Fragmented Nuclei (%)” value [6] was 11.06% and 7.96%, the “Population Healthy Nuclei (%)” value [6] was 78.85% and 83.63% and the “Population Hoechst High Intensity Objects (%)” value [6] was 0%. The “Population Membrane Permeable-Phenotype (%)” value [6] was 4.27% and 11.64%, the “Population Mitochondria Different-Phenotype (%)” value [6] was 21.95% and 10.05% and the “Population Mitotic Cells (%)” value [6] was 85.71% and 57.89%. For the same molecule, the “Population Normal (%)” value [6] was 100%, the “Population Pyknosed Nuclei (%)” value [6] was 10.1% and 8.41% and the “Population Tubulin-Different-Phenotype (%)” value [6] was 44.51% and 59.79%. For the same molecule, the “Total Cell Count” value [6] was 208 and 226.
